Our source for the IC90 and Ki values is ChEMBL document CHEMBL1130044, “Design, synthesis, and evaluation of tetrahydropyrimidinones as an example of a general approach to nonpeptide HIV protease inhibitors” (J Med Chem, 1997).

Assay [1] deals with Human immunodeficiency virus type 1 (RF/HAT ISOLATE). Kind of assay: Reduction in HIV viral RNA concentration by 90% in MT-2 cells infected with HIV-1RF. Type of assay: functional. Conditions: Human immunodeficiency virus 1, RF, MT2. The method, boiled down: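 MT-2 cells infected with HIV-1RF; viral RNA transcript accumulation measured 3 days post-infection; value is the compound concentration lowering viral RNA by 90% from the reference level.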

For assay [2], the target named is Human immunodeficiency virus type 1 protease (Human immunodeficiency virus 1, UniProt Q72874). Kind of assay: Binding affinity against HIV protease. In short, it runs like this:
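HIV protease inhibition measured as cleavage of a fluorescent substrate, with the cleavage products quantified by HPLC. Ki values were derived from this assay.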

A further assay deals with MT2. Kind of assay: Concentration required to reduce HIV viral RNA concentration by 90% in MT-2 cells infected with HIV-1RF was determined. Particulars: Homo sapiens.

Molecule `COC(=O)c1ccc(CN2C(=O)N(Cc3ccc(C(=O)OC)cc3)[C@H](Cc3ccccc3)[C@H](O)[C@H]2CCc2ccccc2)cc1` displayed an IC90 in assay [1] above 5000 nM. The molecule further came in with a Ki in assay [2] of 1970 nM.
With `O=C1N(Cc2cccc(O)c2)[C@H](Cc2ccccc2)C(O)[C@@H](Cc2ccccc2)N1Cc1cccc(O)c1`, the Ki in assay [2] worked out at 33 nM.
In the assay with MT2, `O=C1N(Cc2ccc3ccccc3c2)C(Cc2ccccc2)P(=O)(O)C(Cc2ccccc2)N1Cc1ccc2ccccc2c1` (stereo unspecified) displayed an IC90 of 0.26 µM.
Turning to `COC(=O)c1cccc(CN2C(=O)C(=O)N(Cc3cccc(C(=O)OC)c3)[C@H](Cc3ccccc3)[C@H](O)[C@H]2CCc2ccccc2)c1`, the inhibitory constant (Ki) in assay [2] came out at 40 nM.
In assay [1], `Nc1cc(CN2C(=O)N(Cc3ccc(F)c(N)c3)[C@H](Cc3ccccc3)[C@H](O)[C@H]2CCc2ccccc2)ccc1F` came in with a concentration for an effect of 90% (IC90) of 36 nM. The Ki in assay [2] was 0.25 nM.
Consider `O=C1N(CC2CC2)[C@H](CCc2ccccc2)[C@@H](O)[C@@H](Cc2ccccc2)N1CC1CC1`, for which the 90% effect level in assay [1] (IC90) was put at 5200 nM. The molecule further came in with an inhibitory constant (Ki) in assay [2] of 3.8 nM.
For `NC(=O)c1cccc(CN2C(=O)N(Cc3cccc(C(N)=O)c3)[C@H](Cc3ccccc3)[C@H](O)[C@H]2CCc2ccccc2)c1` the same measures were 35 nM and 0.088 nM.
In the same order, the values of `NC(=O)c1cccc(CN2C(=O)N(Cc3cccc(C(N)=O)c3)[C@@H](Cc3ccccc3)[C@@H](O)[C@@H]2CCc2ccccc2)c1` are above 5000 nM and 4800 nM.
For the molecule `O=C1N[C@H](CCc2ccccc2)[C@@H](O)[C@@H](Cc2ccccc2)N1`, in assay [1], the IC90 is above 5000 nM.
The molecule `Nc1ccc(CN2C(=O)N(Cc3ccc(N)c(F)c3)[C@H](Cc3ccccc3)[C@H](O)[C@H]2CCc2ccccc2)cc1F` registered an IC90 in assay [1] of 540 nM. The affinity in assay [2] corresponds to a Ki of 8 nM.
As to `N=C(NO)c1cccc(CN2C(=O)N(Cc3cccc(/C(N)=N\O)c3)[C@@H](CCc3ccccc3)[C@H](O)[C@@H]2Cc2ccccc2)c1`, in assay [1], the IC90 is above 5000 nM.
Take `Nc1cccc(CN2C(=O)N(Cc3cccc(N)c3)[C@H](Cc3ccccc3)[C@H](O)[C@H]2CCc2ccccc2)c1`: the IC90 in assay [1] is 365 nM. In addition, affinity in assay [2] was put at a Ki of 1.7 nM.
The molecule `O=C1N(Cc2ccccc2)[C@@H](Cc2ccccc2)C(O)[C@H](Cc2ccccc2)N1Cc1ccccc1` came in with an IC90 with MT2 of 80 µM.
`COC(=O)c1cccc(CN2C(=O)N(Cc3cccc(C(=O)OC)c3)[C@H](Cc3ccccc3)[C@H](O)[C@H]2CCc2ccccc2)c1` gave an IC90 in assay [1] above 5000 nM.
`N#Cc1cccc(CN2C(=O)N(Cc3cccc(C#N)c3)[C@H](Cc3ccccc3)[C@H](O)[C@H]2CCc2ccccc2)c1`: the IC90 in assay [1] was 1600 nM. The same molecule returned a Ki in assay [2] of 11 nM.
For `CNc1cccc(CN2C(=O)N(Cc3cccc(NC)c3)[C@H](Cc3ccccc3)[C@H](O)[C@H]2CCc2ccccc2)c1` the same measures were 328 nM and 4.9 nM.
For `O=C1N(Cc2ccc(CO)cc2)[C@H](CCc2ccccc2)[C@@H](O)[C@@H](Cc2ccccc2)N1Cc1ccc(CO)cc1` the same measures were 3600 nM and 2.5 nM.
With `O=C1N(Cc2cccc(CO)c2)[C@@H](CCc2ccccc2)[C@H](O)[C@H](Cc2ccccc2)N1Cc1cccc(CO)c1`, the IC90 in assay [1] was above 5000 nM. The same molecule came in with a Ki in assay [2] of 550 nM.
Consider `N#Cc1cccc(CN2C(=O)N(Cc3cccc(C#N)c3)[C@@H](Cc3ccccc3)[C@@H](O)[C@@H]2CCc2ccccc2)c1`, for which, in assay [1], the IC90 is above 5000 nM. In assay [2], this molecule gave a Ki of 8000 nM.
For `O=C1N(Cc2cccc(O)c2)[C@H](CCc2ccccc2)[C@@H](O)[C@@H](Cc2ccccc2)N1Cc1cccc(O)c1` the same measures were 115 nM and 0.3 nM.
`COC(=O)c1cccc(CN2C(=O)N(Cc3cccc(C(=O)OC)c3)[C@@H](Cc3ccccc3)[C@@H](O)[C@@H]2CCc2ccccc2)c1` yielded an IC90 in assay [1] above 5000 nM.
With `O=C1N(Cc2ccccc2)[C@H](CCc2ccccc2)[C@@H](O)[C@@H](Cc2ccccc2)N1Cc1ccccc1`, the 90% effect level in assay [1] (IC90) was put at 2800 nM. Moreover, in assay [2], affinity was put at a Ki of 15 nM.
Molecule `N=C(NO)c1cccc(CN2C(=O)N(Cc3cccc(/C(N)=N/O)c3)[C@H](CCc3ccccc3)[C@@H](O)[C@H]2Cc2ccccc2)c1` showed an IC90 in assay [1] of 49 nM.
In assay [1], `NC(=O)c1cc(CN2C(=O)N(Cc3ccc(F)c(C(N)=O)c3)[C@H](Cc3ccccc3)[C@H](O)[C@H]2CCc2ccccc2)ccc1F` yielded an IC90 of 490 nM. The molecule further gave an inhibition constant (Ki) in assay [2] of 1.4 nM.
In the same order, the values of `O=C1N(Cc2cccc(CO)c2)[C@H](CCc2ccccc2)[C@@H](O)[C@@H](Cc2ccccc2)N1Cc1cccc(CO)c1` are 109 nM and 0.49 nM.

In general, IC90 refers to the concentration needed for an effect of 90%. Low values mean greater potency, high ones weaker potency. As usually defined, the Ki is a measure of affinity in units of concentration, obtained from inhibition or displacement.
